Test results: ChEMBL document CHEMBL2390915, “Synthesis and biological evaluation of arctigenin ester and ether derivatives as activators of AMPK” (Bioorg Med Chem, 2013)

Tested on: L6
Test: Activation of AMPK in rat L6 cells assessed as phosphorylated protein level at 40 uM after 30 mins by Western blot analysis relative to arctigenin
Format: cell-based
Method in brief: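 L6 myoblasts kept in DMEM + 10% FBS at 37 °C, 5% CO2, then differentiated to myotubes in DMEM + 2% horse serum once 90% confluent. Cells exposed to 40 µM compound for 30 min. Lysates (Tris-HCl pH 7.5, NaCl, Na3VO4, Triton X-100, protease inhibitors) immunoblotted for phospho-AMPK and total AMPK by chemiluminescence. Band intensity × area normalized to total AMPK; three independent experiments.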

Q: For `COc1cc(CCOc2ccc(C[C@H]3C(=O)OC[C@@H]3Cc3ccc(OC)c(OC)c3)cc2OC)cc(OC)c1`, which fold change (FC) is on record?
A: The fold change (FC) was 0.73.

Q: `COc1ccc(C[C@H]2COC[C@@H]2Cc2ccc(OC(=O)c3ccc(OC)c(OC)c3)c(OC)c2)cc1OC` was tested. Which fold change (FC) did it give?
A: Its fold change (FC) is 0.82.

Q: How did the fold change (FC) turn out when `COc1ccc(CC(=O)Oc2ccc(C[C@H]3COC[C@@H]3Cc3ccc(OC)c(OC)c3)cc2OC)cc1OC` was run?
A: Its fold change (FC) is 0.83.

Q: How did the fold change (FC) turn out when `COc1ccc(C[C@H]2COC(=O)[C@@H]2Cc2ccc(OCCc3ccccc3F)c(OC)c2)cc1OC` was run?
A: The fold change (FC) was 0.34.

Q: Which fold change (FC) does the source give for `COc1cccc(CCOc2ccc(C[C@H]3C(=O)OC[C@@H]3Cc3ccc(OC)c(OC)c3)cc2OC)c1` here?
A: The fold change (FC) was 0.69.

Q: How did the fold change (FC) turn out when `CCc1cncc(CCOc2ccc(C[C@H]3COC[C@@H]3Cc3ccc(OC)c(OC)c3)cc2OC)c1` was run?
A: Its fold change (FC) is 0.64.

Q: Which fold change (FC) does the source give for `COc1ccc(C[C@H]2COC(=O)[C@@H]2Cc2ccc(OC(=O)c3ccco3)c(OC)c2)cc1OC` here?
A: Its fold change (FC) is 0.69.

Q: With `CCC(=O)Oc1ccc(C[C@H]2C(=O)OC[C@@H]2Cc2ccc(OC)c(OC)c2)cc1OC` as the compound, how does the fold change (FC) read?
A: Its fold change (FC) is 0.92.

Q: Which fold change (FC) does the source give for `COc1ccc(C[C@H]2COC(=O)[C@@H]2Cc2ccc(OCCc3ccc(F)cc3)c(OC)c2)cc1OC` here?
A: The fold change (FC) was 0.35.

Q: Which fold change (FC) does the source give for `COc1ccc(C[C@H]2COC[C@@H]2Cc2ccc(OCC(=O)c3ccc(OC)c(OC)c3)c(OC)c2)cc1OC` here?
A: The fold change (FC) was 0.66.

Q: For `COc1ccc(CCOc2ccc(C[C@H]3COC[C@@H]3Cc3ccc(OC)c(OC)c3)cc2OC)cc1OC`, which fold change (FC) is on record?
A: The fold change (FC) was 1.45.

Q: With `COc1ccc(C(=O)Oc2ccc(C[C@H]3C(=O)OC[C@@H]3Cc3ccc(OC)c(OC)c3)cc2OC)cc1` as the compound, how does the fold change (FC) read?
A: Its fold change (FC) is 0.46.

Q: Which fold change (FC) does the source give for `COc1ccc(C[C@H]2COC(=O)[C@@H]2Cc2ccc(OC(=O)C(C)C)c(OC)c2)cc1OC` here?
A: The fold change (FC) was 0.82.

Q: How did the fold change (FC) turn out when `COc1ccc(C[C@H]2COC[C@@H]2Cc2ccc(OC(=O)CC(C)C)c(OC)c2)cc1OC` was run?
A: Its fold change (FC) is 0.25.

Q: `COc1ccc(C[C@H]2COC(=O)[C@@H]2Cc2ccc(OC(C)=O)c(OC)c2)cc1OC` was tested. Which fold change (FC) did it give?
A: Its fold change (FC) is 1.11.

Q: How did the fold change (FC) turn out when `COc1ccc(C[C@H]2COC(=O)[C@@H]2Cc2ccc(OC(=O)c3ccc(OC)c(OC)c3)c(OC)c2)cc1OC` was run?
A: Its fold change (FC) is 0.3.

Q: How did the fold change (FC) turn out when `COc1ccc(C[C@H]2COC(=O)[C@@H]2Cc2ccc(OCCc3ccccc3Cl)c(OC)c2)cc1OC` was run?
A: The fold change (FC) was 0.24.

Q: How did the fold change (FC) turn out when `COc1ccc(CCOc2ccc(C[C@H]3C(=O)OC[C@@H]3Cc3ccc(OC)c(OC)c3)cc2OC)cc1` was run?
A: Its fold change (FC) is 0.32.

Q: `COc1ccc(CCCOc2ccc(C[C@H]3COC[C@@H]3Cc3ccc(OC)c(OC)c3)cc2OC)cc1OC` was tested. Which fold change (FC) did it give?
A: The fold change (FC) was 0.97.

Q: `COc1ccc(CCCOc2ccc(C[C@H]3C(=O)OC[C@@H]3Cc3ccc(OC)c(OC)c3)cc2OC)cc1OC` was tested. Which fold change (FC) did it give?
A: Its fold change (FC) is 0.71.

Q: How did the fold change (FC) turn out when `COc1ccc(C[C@H]2COC[C@@H]2Cc2ccc(OCCc3ccc(Cl)cc3)c(OC)c2)cc1OC` was run?
A: The fold change (FC) was 0.79.

Q: For `COCCOc1ccc(C[C@H]2C(=O)OC[C@@H]2Cc2ccc(OC)c(OC)c2)cc1OC`, which fold change (FC) is on record?
A: Its fold change (FC) is 0.17.

Q: With `COc1ccc(C[C@H]2COC(=O)[C@@H]2Cc2ccc(OC(=O)CC(C)C)c(OC)c2)cc1OC` as the compound, how does the fold change (FC) read?
A: The fold change (FC) was 0.48.

Q: Which fold change (FC) does the source give for `COc1ccc(CC(=O)Oc2ccc(C[C@H]3C(=O)OC[C@@H]3Cc3ccc(OC)c(OC)c3)cc2OC)cc1OC` here?
A: Its fold change (FC) is 0.69.

Q: With `COc1ccc(C[C@H]2COC(=O)[C@@H]2Cc2ccc(OCCc3ccc(Cl)cc3)c(OC)c2)cc1OC` as the compound, how does the fold change (FC) read?
A: The fold change (FC) was 0.26.

Q: With `COc1ccc(C[C@H]2COC(=O)[C@@H]2Cc2ccc(OC(=O)c3cccnc3)c(OC)c2)cc1OC` as the compound, how does the fold change (FC) read?
A: Its fold change (FC) is 0.87.

Q: With `COc1ccc(COc2ccc(C[C@H]3C(=O)OC[C@@H]3Cc3ccc(OC)c(OC)c3)cc2OC)cc1OC` as the compound, how does the fold change (FC) read?
A: The fold change (FC) was 0.36.

Q: For `CCCC(=O)Oc1ccc(C[C@H]2COC[C@@H]2Cc2ccc(OC)c(OC)c2)cc1OC`, which fold change (FC) is on record?
A: Its fold change (FC) is 0.25.

Q: For `CCOc1ccc(C[C@H]2C(=O)OC[C@@H]2Cc2ccc(OC)c(OC)c2)cc1OC`, which fold change (FC) is on record?
A: Its fold change (FC) is 0.14.

Q: Which fold change (FC) does the source give for `COc1ccc(C[C@H]2COC(=O)[C@@H]2Cc2ccc(OC(=O)C3CC3)c(OC)c2)cc1OC` here?
A: Its fold change (FC) is 0.62.

Q: Which fold change (FC) does the source give for `COc1ccc(C[C@H]2COC(=O)[C@@H]2Cc2ccc(OC(=O)CC(C)(C)C)c(OC)c2)cc1OC` here?
A: The fold change (FC) was 0.32.

Q: For `COc1cc(C[C@H]2COC[C@@H]2Cc2ccc(OC)c(OC)c2)ccc1O`, which fold change (FC) is on record?
A: The fold change (FC) was 0.49.

Q: Which fold change (FC) does the source give for `COc1ccc(CCOc2ccc(C[C@H]3COC[C@@H]3Cc3ccc(OC)c(OC)c3)cc2OC)cc1` here?
A: Its fold change (FC) is 0.9.

Q: Which fold change (FC) does the source give for `COc1ccc(C(=O)Oc2ccc(C[C@H]3COC[C@@H]3Cc3ccc(OC)c(OC)c3)cc2OC)cc1` here?
A: The fold change (FC) was 0.25.

Q: `COc1ccc(C[C@H]2COC(=O)[C@@H]2Cc2ccc(OC(=O)c3ccccc3)c(OC)c2)cc1OC` was tested. Which fold change (FC) did it give?
A: The fold change (FC) was 0.81.

Q: For `CCCCC(=O)Oc1ccc(C[C@H]2C(=O)OC[C@@H]2Cc2ccc(OC)c(OC)c2)cc1OC`, which fold change (FC) is on record?
A: The fold change (FC) was 1.16.

Q: With `COc1ccc(C[C@H]2COC(=O)[C@@H]2Cc2ccc(OCCc3ccc(C(C)(C)C)cc3)c(OC)c2)cc1OC` as the compound, how does the fold change (FC) read?
A: The fold change (FC) was 0.09.

Q: `C/C=C/C(=O)Oc1ccc(C[C@H]2C(=O)OC[C@@H]2Cc2ccc(OC)c(OC)c2)cc1OC` was tested. Which fold change (FC) did it give?
A: The fold change (FC) was 0.86.

Q: For `COc1ccc(C[C@H]2COC(=O)[C@@H]2Cc2ccc(OC(C)C)c(OC)c2)cc1OC`, which fold change (FC) is on record?
A: Its fold change (FC) is 0.2.

Q: Which fold change (FC) does the source give for `COc1cc(CCOc2ccc(C[C@H]3COC[C@@H]3Cc3ccc(OC)c(OC)c3)cc2OC)cc(OC)c1` here?
A: Its fold change (FC) is 0.68.

Q: Which fold change (FC) does the source give for `COc1ccc(C[C@H]2COC[C@@H]2Cc2ccc(OC(=O)c3ccco3)c(OC)c2)cc1OC` here?
A: The fold change (FC) was 0.41.

Q: Which fold change (FC) does the source give for `COc1ccc(C[C@H]2COC(=O)[C@@H]2Cc2ccc(OCCc3ccccc3)c(OC)c2)cc1OC` here?
A: The fold change (FC) was 0.2.

Q: How did the fold change (FC) turn out when `COc1ccc(CCOc2ccc(C[C@H]3C(=O)OC[C@@H]3Cc3ccc(OC)c(OC)c3)cc2OC)cc1OC` was run?
A: Its fold change (FC) is 0.93.

Q: `COc1ccc(C[C@H]2COC[C@@H]2Cc2ccc(OCCc3cc(OC)c(OC)c(OC)c3)c(OC)c2)cc1OC` was tested. Which fold change (FC) did it give?
A: Its fold change (FC) is 1.25.

Q: `COc1ccc(C[C@H]2COC[C@@H]2Cc2ccc(OC(=O)c3cccnc3)c(OC)c2)cc1OC` was tested. Which fold change (FC) did it give?
A: Its fold change (FC) is 0.71.

Q: How did the fold change (FC) turn out when `COc1ccc(C[C@H]2COC[C@@H]2Cc2ccc(OC(C)=O)c(OC)c2)cc1OC` was run?
A: Its fold change (FC) is 0.26.

Q: With `COc1ccc(C[C@H]2COC[C@@H]2Cc2ccc(OCCc3cccnc3)c(OC)c2)cc1OC` as the compound, how does the fold change (FC) read?
A: Its fold change (FC) is 0.81.

Q: For `COc1ccc(C[C@H]2COC(=O)[C@@H]2Cc2ccc(OC(=O)c3ccc(F)cc3)c(OC)c2)cc1OC`, which fold change (FC) is on record?
A: The fold change (FC) was 0.63.

Q: For `COc1ccc(C[C@H]2COC(=O)[C@@H]2Cc2ccc(OC(=O)c3ccc(C)cc3)c(OC)c2)cc1OC`, which fold change (FC) is on record?
A: Its fold change (FC) is 0.46.

Q: With `CCCC(=O)Oc1ccc(C[C@H]2C(=O)OC[C@@H]2Cc2ccc(OC)c(OC)c2)cc1OC` as the compound, how does the fold change (FC) read?
A: The fold change (FC) was 0.94.

Q: How did the fold change (FC) turn out when `COc1cccc(C(=O)Oc2ccc(C[C@H]3C(=O)OC[C@@H]3Cc3ccc(OC)c(OC)c3)cc2OC)c1` was run?
A: The fold change (FC) was 0.64.

Q: How did the fold change (FC) turn out when `COc1ccc(C[C@H]2COC[C@@H]2Cc2ccc(OCCc3ccc(F)cc3)c(OC)c2)cc1OC` was run?
A: The fold change (FC) was 0.97.

Q: `COc1ccc(C[C@H]2COC[C@@H]2Cc2ccc(OC(=O)C3CCCCC3)c(OC)c2)cc1OC` was tested. Which fold change (FC) did it give?
A: Its fold change (FC) is 0.23.

Q: `CCOc1ccc(CCOc2ccc(C[C@H]3C(=O)OC[C@@H]3Cc3ccc(OC)c(OC)c3)cc2OC)cc1OCC` was tested. Which fold change (FC) did it give?
A: The fold change (FC) was 0.34.

Q: Which fold change (FC) does the source give for `COc1ccc(C[C@H]2COC(=O)[C@@H]2Cc2ccc(OCCc3ccc4c(c3)OCO4)c(OC)c2)cc1OC` here?
A: The fold change (FC) was 0.28.

Q: How did the fold change (FC) turn out when `COc1ccc(C[C@H]2COC[C@@H]2Cc2ccc(OCCc3ccc(F)c(F)c3)c(OC)c2)cc1OC` was run?
A: Its fold change (FC) is 0.91.

Q: Which fold change (FC) does the source give for `COc1ccccc1CCOc1ccc(C[C@H]2C(=O)OC[C@@H]2Cc2ccc(OC)c(OC)c2)cc1OC` here?
A: Its fold change (FC) is 0.32.

Q: How did the fold change (FC) turn out when `COc1cccc(CCOc2ccc(C[C@H]3COC[C@@H]3Cc3ccc(OC)c(OC)c3)cc2OC)c1` was run?
A: Its fold change (FC) is 1.33.

Q: Which fold change (FC) does the source give for `COc1ccc(C[C@H]2COC[C@@H]2Cc2ccc(OC(=O)c3ccc(F)cc3)c(OC)c2)cc1OC` here?
A: The fold change (FC) was 0.37.

Q: `COc1cccc(C(=O)Oc2ccc(C[C@H]3COC[C@@H]3Cc3ccc(OC)c(OC)c3)cc2OC)c1` was tested. Which fold change (FC) did it give?
A: The fold change (FC) was 0.82.

Q: With `COc1ccc(C[C@H]2COC(=O)[C@@H]2Cc2ccc(OCCc3cc(OC)c(OC)c(OC)c3)c(OC)c2)cc1OC` as the compound, how does the fold change (FC) read?
A: The fold change (FC) was 0.57.
